The values that follow come from ChEMBL document CHEMBL4765302, “Design, synthesis and biological evaluation of novel histone deacetylase1/2 (HDAC1/2) and cyclin-dependent Kinase2 (CDK2) dual inhibitors against malignant cancer” (Eur J Med Chem, 2020).

Assay [1] concerns A-375. Kind of assay: Induction of apoptosis in human A-375 cells assessed as early apoptotic cells at 2 uM incubated for 48 hrs by annexin V-FITC and PI staining based flow cytometry (reference value: 1.34 %). Type of assay: functional. A general note: In flow cytometry, cells or beads pass a laser one at a time.
Assay [2] relates to HCT-116. Kind of assay: Antiproliferative activity against human HCT-116 cells assessed as reduction in cell growth at 2 uM incubated for 72 hrs by CCK-8 assay relative to control. Type of assay: functional.
In assay [3] the test system is HCT-116. Kind of assay: Antiproliferative activity against human HCT-116 cells assessed as reduction in cell growth at 8 uM incubated for 72 hrs by CCK-8 assay relative to control. Type of assay: functional. (In general: Tetrazolium assays rely on reduction of a dye to a coloured formazan, in cell work by metabolically active cells.)
The test system of assay [4] is HepG2. Description: Antiproliferative activity against human HepG2 cells assessed as reduction in cell growth at 2 uM incubated for 72 hrs by CCK-8 assay relative to control. Type of assay: functional.
Assay [5] concerns HepG2. Description: Antiproliferative activity against human HepG2 cells assessed as reduction in cell growth at 8 uM incubated for 72 hrs by CCK-8 assay relative to control. The class given is functional.
Assay [6] deals with NCI-H460. Kind of assay: Antiproliferative activity against human H460 cells assessed as reduction in cell growth at 2 uM incubated for 72 hrs by CCK-8 assay relative to control. Type of assay: functional.
The test system of assay [7] is NCI-H460. Description: Antiproliferative activity against human H460 cells assessed as reduction in cell growth at 8 uM incubated for 72 hrs by CCK-8 assay relative to control. Type of assay: functional.
The test system of assay [8] is NCI-H460. Kind of assay: Antiproliferative activity against human NCI-H460 cells assessed as reduction in cell growth incubated for 72 hrs by CCK-8 assay. The class given is functional, cell-based. Conditions: NCI-H460, 72 h. In short, it runs like this:
(§1)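 IC50 by CCK-8 assay across five solid-tumour lines (HCT116, HepG2, H460, HeLa, A375). Run only for compounds chosen after the single-concentration screen, with CS055 and roscovitine as references.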

Assay [9] deals with A-375. Description: Antiproliferative activity against human A-375 cells assessed as reduction in cell growth incubated for 72 hrs by CCK-8 assay. The class given is functional, cell-based. Conditions: A-375, 72 h. Put shortly: as §1
The test system of assay [10] is HepG2. Description: Antiproliferative activity against human HepG2 cells assessed as reduction in cell growth incubated for 72 hrs by CCK-8 assay. The class given is functional, cell-based. Conditions: HepG2, 72 h. Put shortly:
as §1

In assay [11] the test system is HCT-116. Kind of assay: Antiproliferative activity against human HCT-116 cells assessed as reduction in cell growth incubated for 72 hrs by CCK-8 assay. The class given is functional, cell-based. Conditions: HCT-116, 72 h. In short, it runs like this: as §1
Assay [12] relates to HeLa. Kind of assay: Antiproliferative activity against human HeLa cells assessed as reduction in cell growth incubated for 72 hrs by CCK-8 assay. Type of assay: functional, cell-based. In short, it runs like this: as §1
The target in assay [13] is Histone deacetylase 2 (Homo sapiens, UniProt Q92769). Kind of assay: Inhibition of recombinant human HDAC2 using FLUOR-DE-LYS-Green as substrate incubated for 10 mins followed by substrate addition and measured after 30 mins by fluorescence based assay. In short, it runs like this: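 IC50 values reported as means of at least two separate determinations, expressed as mean ±SD.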

Assay [14] concerns A-375. Kind of assay: Induction of apoptosis in human A-375 cells assessed as viable cells at 2 uM incubated for 48 hrs by annexin V-FITC and PI staining based flow cytometry (reference value: 96.3 %). Type of assay: functional. Conditions: read-out: Activity.
Assay [15] has as its system A-375. Kind of assay: Induction of apoptosis in human A-375 cells assessed as late apoptotic cells at 2 uM incubated for 48 hrs by annexin V-FITC and PI staining based flow cytometry (reference value: 2.24 %). The class given is functional.
Assay [16] has as its system A-375. Description: Induction of apoptosis in human A-375 cells assessed as necrotic cells at 2 uM incubated for 48 hrs by annexin V-FITC and PI staining based flow cytometry (reference value: 0.139 %). Type of assay: functional.
Assay [17] deals with HCT-116. Kind of assay: Induction of apoptosis in human HCT-116 cells assessed as viable cells at 2 uM incubated for 48 hrs by annexin V-FITC and PI staining based flow cytometry (reference value: 93.9 %). Type of assay: functional. Conditions: read-out: Activity.
For assay [18], the system named is HCT-116. Description: Induction of apoptosis in human HCT-116 cells assessed as early apoptotic cells at 2 uM incubated for 48 hrs by annexin V-FITC and PI staining based flow cytometry (reference value: 4.14 %). The class given is functional.
Assay [19] deals with HCT-116. Kind of assay: Induction of apoptosis in human HCT-116 cells assessed as late apoptotic cells at 2 uM incubated for 48 hrs by annexin V-FITC and PI staining based flow cytometry (reference value: 1.88 %). The class given is functional.
Assay [20] has as its system HCT-116. Kind of assay: Induction of apoptosis in human HCT-116 cells assessed as necrotic cells at 2 uM incubated for 48 hrs by annexin V-FITC and PI staining based flow cytometry (reference value: 0.124 %). The class given is functional.
The subject of assay [21] is NCI-H460. Description: Induction of apoptosis in human NCI-H460 cells assessed as viable cells at 2 uM incubated for 48 hrs by annexin V-FITC and PI staining based flow cytometry (reference value: 90.4 %). The class given is functional. As to conditions: read-out: Activity.
Assay [22] relates to NCI-H460. Kind of assay: Induction of apoptosis in human NCI-H460 cells assessed as early apoptotic cells at 2 uM incubated for 48 hrs by annexin V-FITC and PI staining based flow cytometry (reference value: 2.88 %). Type of assay: functional.
The test system of assay [23] is NCI-H460. Description: Induction of apoptosis in human NCI-H460 cells assessed as late apoptotic cells at 2 uM incubated for 48 hrs by annexin V-FITC and PI staining based flow cytometry (reference value: 6.11 %). Type of assay: functional.
Assay [24] deals with NCI-H460. Description: Induction of apoptosis in human NCI-H460 cells assessed as necrotic cells at 2 uM incubated for 48 hrs by annexin V-FITC and PI staining based flow cytometry (reference value: 0.632 %). The class given is functional.
Assay [25] has as its system HeLa. Description: Induction of apoptosis in human HeLa cells assessed as viable cells at 2 uM incubated for 48 hrs by annexin V-FITC and PI staining based flow cytometry (reference value: 98.5 %). The class given is functional. Conditions: read-out: Activity.
For assay [26], the system named is HeLa. Kind of assay: Induction of apoptosis in human HeLa cells assessed as early apoptotic cells at 2 uM incubated for 48 hrs by annexin V-FITC and PI staining based flow cytometry (reference value: 0.528 %). The class given is functional.
Assay [27] has as its system HeLa. Description: Induction of apoptosis in human HeLa cells assessed as late apoptotic cells at 2 uM incubated for 48 hrs by annexin V-FITC and PI staining based flow cytometry (reference value: 0.870 %). The class given is functional.
Assay [28] deals with HeLa. Kind of assay: Induction of apoptosis in human HeLa cells assessed as necrotic cells at 2 uM incubated for 48 hrs by annexin V-FITC and PI staining based flow cytometry (reference value: 0.124 %). The class given is functional.
In assay [29] the target is Histone deacetylase 1 (Homo sapiens, UniProt Q13547). Kind of assay: Inhibition of recombinant human HDAC1 at 10 uM using SIRT1 as substrate incubated for 10 mins followed by substrate addition and measured after 30 mins by fluorescence based assay relative to control. Conditions: time 40.0 min. In short, it runs like this: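 Enzyme inhibition of HDAC1 measured at a single concentration of 10 µM, tested alongside the cell-growth screen.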

The structures appear in SMILES notation.

Sequence of Histone deacetylase 1 (Q13547 whole entry): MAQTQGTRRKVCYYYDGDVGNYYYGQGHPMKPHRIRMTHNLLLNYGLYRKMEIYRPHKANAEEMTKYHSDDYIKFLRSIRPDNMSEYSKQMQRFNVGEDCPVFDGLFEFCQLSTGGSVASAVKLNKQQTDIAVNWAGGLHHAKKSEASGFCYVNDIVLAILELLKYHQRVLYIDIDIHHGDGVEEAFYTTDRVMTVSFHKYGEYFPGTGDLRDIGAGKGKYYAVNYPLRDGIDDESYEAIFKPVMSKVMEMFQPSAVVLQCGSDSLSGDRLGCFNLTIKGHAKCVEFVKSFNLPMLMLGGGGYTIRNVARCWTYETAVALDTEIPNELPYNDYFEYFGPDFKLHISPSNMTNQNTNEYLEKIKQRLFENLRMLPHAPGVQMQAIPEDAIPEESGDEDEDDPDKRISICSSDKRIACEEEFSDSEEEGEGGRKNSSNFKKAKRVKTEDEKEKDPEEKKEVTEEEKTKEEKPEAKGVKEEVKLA
Sequence of Histone deacetylase 2 (Q92769 whole entry): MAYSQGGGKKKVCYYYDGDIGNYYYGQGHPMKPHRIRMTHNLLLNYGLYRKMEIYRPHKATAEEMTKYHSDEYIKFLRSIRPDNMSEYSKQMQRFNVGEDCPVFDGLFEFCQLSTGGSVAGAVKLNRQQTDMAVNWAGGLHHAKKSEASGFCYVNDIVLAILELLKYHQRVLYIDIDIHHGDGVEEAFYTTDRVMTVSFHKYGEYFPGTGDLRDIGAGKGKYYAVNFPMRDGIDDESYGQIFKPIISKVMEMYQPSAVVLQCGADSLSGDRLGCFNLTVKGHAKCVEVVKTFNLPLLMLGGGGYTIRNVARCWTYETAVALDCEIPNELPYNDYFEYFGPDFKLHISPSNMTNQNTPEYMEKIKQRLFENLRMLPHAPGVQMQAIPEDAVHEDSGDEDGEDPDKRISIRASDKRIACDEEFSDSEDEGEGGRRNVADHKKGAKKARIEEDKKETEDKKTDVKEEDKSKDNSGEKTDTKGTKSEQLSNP

Usually inhibition stands for the drop in the measured response relative to a control, in per cent. What is called IC50 is the concentration that inhibits the measured activity by half. In the case of `Nc1ccc(F)cc1NC(=O)c1ccc(CNC(=O)/C=C/c2cccnc2)cc1`, the Activity in [1] came out at 14.2%; in [15] it was 49.5%; in [16], 1.73%; in assay [18], 54.6%; in assay [19] it was 3.12%; in assay [20], 0.985%. Further, the Activity in [22] came out at 14.7%; in assay [23], 15.1%; in assay [24] it was 0.543%; in [26], 0.555%; in assay [27], 1.04%; in assay [28], 0.103%. The inhibition at 2 µM in [2] stood at 65.7%; in assay [4] it was 8.36%; in [6], 1.73%. The inhibition at 8 µM in [3] was 73.4%; in assay [5] it was 40.6%; in assay [7], 38.2%. The IC50 amounted to 13.3 µM in assay [8]; 6.72 µM in [9]; 11.7 µM in assay [10]; 1.49 µM in [11]; 11 µM in assay [12]; 0.0665 µM in [13]. The viability at 2 µM in assay [14] stood at 34.5%; in [17], 41.3%; in assay [21] it was 69.6%; in assay [25], 98.3%.
`CC[C@H](CO)Nc1nc(NCc2ccccc2)c2ncn(C(C)C)c2n1` [SELICICLIB]: the Activity is 7.03% in assay [1]; 42.3% in assay [15]; 0.189% in [16]; 83.9% in [18]; 4.24% in assay [19]; 0.24% in assay [20]. The Activity in [22] is on record as 14%; in [23], 36%; in assay [24] it was 3.09%; in assay [26], 4.04%; in assay [27], 7.16%; in [28], 0.424%. Moreover, the results for the inhibition at 2 µM in assay [2], in assay [4] and in [6] were 23.5%, 12% and 7.73%, respectively. The inhibition at 8 µM in [3] amounted to 29.1%; in [5], 22.1%; in assay [7] it was 15.6%. The IC50 in [8] is 11.9 µM; in [9], 11.8 µM; in assay [10], 8.53 µM; in [11], 6.76 µM; in assay [12], 11.2 µM. In addition, the viability at 2 µM in assay [14] came to 50.5%; in assay [17], 11.6%; in [21], 47%; in assay [25], 88.4%.
Take `CC1CCN(c2nc(Cl)nc3c2ncn3Cc2ccc(C(=O)Nc3ccccc3N)cc2)CC1`: the inhibition at 2 µM in assay [2] was found to be 70.9%; in [4], 1.22%; in assay [6], 11.8%. The inhibition at 8 µM is 78.6% in assay [3], 65.3% in assay [5] and 40.9% in assay [7]. The inhibition in [29] came out at 75.3%. Moreover, the IC50 in assay [8] is 7.4 µM; in [9] it was 4.24 µM; in [10] it was 5.18 µM; in [11], 0.95 µM; in assay [12], 4.5 µM.
`CCC(C)n1cnc2c(NCc3ccc(C(=O)Nc4ccccc4N)cc3)nc(Cl)nc21` (stereo not drawn): the figures for the inhibition at 2 µM in [2], in assay [4] and in [6] were 74.6%, 45% and 47.3%, respectively. The inhibition at 8 µM in [3] worked out at 75.1%; in assay [5], 65%; in assay [7], 67.7%. In assay [29], the inhibition was 94.7%. Also, the IC50 in [8] worked out at 4.94 µM; in [9], 2.88 µM; in [10], 2.99 µM; in [11], 0.72 µM; in [12] it was 3.03 µM.
In the case of `Nc1ccccc1NC(=O)c1ccc(Cn2cnc3c(Nc4ccccc4)nc(Cl)nc32)cc1`, the inhibition at 2 µM in assay [2] came to 71.4%; in assay [4] it was 49.6%; in assay [6] it was 42.7%. Besides, the figures for the inhibition at 8 µM in assay [3], in [5] and in [7] were 83.5%, 74.8% and 77.8%, respectively. The inhibition in assay [29] came out at 84%. Further, the IC50 in assay [8] is 5.74 µM; in assay [9] it was 2.8 µM; in assay [10], 4.18 µM; in assay [11], 1.07 µM; in assay [12], 2.92 µM.
Regarding `Nc1ccccc1NC(=O)c1ccc(Cn2cnc3c(NCc4ccccc4)nc(Cl)nc32)cc1`, the inhibition at 2 µM in assay [2] came out at 68.3%; in assay [4] it was 7.55%; in assay [6] it was 44.7%. The inhibition at 8 µM in [3] was found to be 78.3%; in assay [5], 62.8%; in assay [7], 61.2%. The inhibition in [29] is 76%. Besides, the concentration for half-maximal inhibition (IC50) came to 11.2 µM in assay [8]; 5.83 µM in [9]; 7.72 µM in assay [10]; 1.06 µM in [11]; 6.77 µM in assay [12].
